Key:
[1] = biological target: uridine phosphorylase type 1 (Homo sapiens, UniProt Q16831); assay: Uridine phosphorylase assay, conversion to the free base; assay type: biochemical; conditions: purified recombinant enzyme, 100 μM substrate, 20, 40 and 60 min; data not shown
Summary of the method: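 Samples taken at 20, 40 and 60 min and heated at 95 °C for 3 min. Nucleoside and free base separated on RP-8 HPLC with phosphate/heptane sulfonate (pH 3.2) to acetonitrile gradient; UV detection at 267 nm.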

[2] = biological target: T1, human recombinant thymidine phosphorylase (Homo sapiens, UniProt P19971); assay: Thymidine phosphorylase assay, conversion to the free base; assay type: biochemical; conditions: purified recombinant enzyme, 100 μM substrate, 20, 40 and 60 min; data not shown
T1 sequence (P19971 11-482): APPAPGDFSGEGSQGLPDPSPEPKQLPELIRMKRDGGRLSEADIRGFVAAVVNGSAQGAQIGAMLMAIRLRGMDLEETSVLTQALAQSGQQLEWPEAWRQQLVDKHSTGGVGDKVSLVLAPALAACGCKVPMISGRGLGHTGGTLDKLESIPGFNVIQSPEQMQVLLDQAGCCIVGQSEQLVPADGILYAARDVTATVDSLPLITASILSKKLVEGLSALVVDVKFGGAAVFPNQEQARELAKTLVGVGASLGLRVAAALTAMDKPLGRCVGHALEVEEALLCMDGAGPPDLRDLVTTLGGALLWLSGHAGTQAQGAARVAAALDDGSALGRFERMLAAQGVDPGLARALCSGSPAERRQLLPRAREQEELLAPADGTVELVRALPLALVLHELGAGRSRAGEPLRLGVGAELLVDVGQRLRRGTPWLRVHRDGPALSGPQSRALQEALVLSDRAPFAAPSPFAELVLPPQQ
Summary of the method: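 Aliquots taken at 20, 40 and 60 min and heat-inactivated at 95 °C for 3 min. Free base quantified by RP-8 HPLC with phosphate/heptane sulfonate (pH 3.2) to acetonitrile gradient; UV detection at 267 nm.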

[3] = test system: human T-lymphocyte cells (Molt4/C8); assay: Cytostatic assay, inhibition of tumor cell proliferation; assay type: cell-based; conditions: Molt4/C8, read-out: IC50 (50% inhibitory concentration, tumor cell proliferation)

Chain of uridine phosphorylase type 1 (Q16831 whole entry): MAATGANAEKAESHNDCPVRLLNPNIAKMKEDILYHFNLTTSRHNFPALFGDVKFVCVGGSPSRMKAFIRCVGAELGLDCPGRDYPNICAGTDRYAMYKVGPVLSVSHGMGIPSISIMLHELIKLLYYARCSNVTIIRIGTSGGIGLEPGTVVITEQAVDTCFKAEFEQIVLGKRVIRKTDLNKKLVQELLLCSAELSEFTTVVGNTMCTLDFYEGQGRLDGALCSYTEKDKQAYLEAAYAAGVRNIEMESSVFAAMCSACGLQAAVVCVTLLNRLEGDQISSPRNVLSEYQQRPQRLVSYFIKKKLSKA

| SMILES | IC50 [3] [µM] | also measured |
| --- | --- | --- |
| O=c1ccn([C@@H]2O[C@H](CO)[C@@H](O)[C@H]2O)c(=O)[nH]1 [uridine] |  | hydrolysis to the free pyrimidine base by uridine phosphorylase type I (UPase) [1]: readily converted |
| Cc1cn([C@H]2C[C@H](O)[C@@H](CO)O2)c(=O)[nH]c1=O [thymidine] |  | hydrolysis to the free pyrimidine base by thymidine phosphorylase (TPase) [2]: readily converted |
| Nc1ccn([C@@H]2O[C@H](CO)[C@@H](O)[C@H](F)[C@H]2O)c(=O)n1 [3f, 1-(3-Deoxy-3-fluoro-β-D-glucopyranosyl)cytosine] | 163 ± 21 |  |
| Nc1ncnc2c1ncn2[C@@H]1O[C@H](CO)[C@@H](O)[C@H](F)[C@H]1O [3g, 9-(3-Deoxy-3-fluoro-β-D-glucopyranosyl)adenine] | 183 ± 24 |  |

Reference: PMC7112006 (Bioorganic Chemistry, 2010)
